# MrgX1 allo act: positive allosteric modulators of MrgX1, primary screen, HEK293 cells, Fluo-4 calcium flux. 310,000 compounds, 0.63% hits. FDSS; hits give high values. B-score at 10 µM. Mas-related G-protein coupled receptor member X1 (Homo sapiens), Q96LB2. AID 588675, 2011;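 active means plate-corrected calcium response at least 3 library SD above typical, normal starting fluorescence, not activating the receptor alone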;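 further: compound read alongside a low EC10 to EC30 dose of BAM8-22 agonist; peak minus trough fluorescence over baseline measured at the second addition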
# Target sequence (Q96LB2 whole entry, looked up): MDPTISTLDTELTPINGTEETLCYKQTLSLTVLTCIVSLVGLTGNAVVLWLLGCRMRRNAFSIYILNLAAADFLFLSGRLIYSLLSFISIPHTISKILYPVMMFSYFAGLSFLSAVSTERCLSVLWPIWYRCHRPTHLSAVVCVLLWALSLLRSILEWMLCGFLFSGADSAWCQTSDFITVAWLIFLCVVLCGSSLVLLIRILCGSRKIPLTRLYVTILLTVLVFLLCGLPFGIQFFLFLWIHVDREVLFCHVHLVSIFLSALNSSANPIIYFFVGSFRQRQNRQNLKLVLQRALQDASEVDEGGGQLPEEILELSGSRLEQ
# RGS4 pot: RGS4 potentiators or activators, primary screen, cell-based, HEK293 M3R inducible RGS4, calcium flux; carbachol calcium flux Fluo4; hits give low values; B-score at 10 µM; 310,000 compounds, 0.92% hits;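 active means B-score of the integrated calcium signal more than 4 SD below the library mean, with starting fluorescence not abnormally high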;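 further: negative B-score means reduced calcium response which marks RGS4 activation or potentiation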
#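 Material: Inducible-RGS4 HEK293 cells carrying M3 receptor; also added: carbachol at ECmax as muscarinic agonist stimulus; incubation: compound preincubation 20 min at room temperature before agonist; signal: Fluo4-AM (2 µM) calcium-flux fluorescence, kinetic read; measure: integrated calcium ratio converted to B score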
# MrgX1 antag: antagonists of human MrgX1 receptor, primary screen, HEK293 cells, Fluo-4 calcium flux | Mas-related G-protein coupled receptor member X1 (Homo sapiens), Q96LB2 | BAM8-22 antagonism; hits give low values | B-score at 10 µM | 310,000 compounds, 1.3% hits | AID 588676, 2011;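 active means calcium-response B-score plate-corrected more than 3 library SD below zero, starting fluorescence within 5 deviations, no agonist response on first addition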;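 further: peak minus trough fluorescence over baseline after final BAM8-22 challenge near maximal dose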
# MrgX1 agonist: agonists of human MrgX1 receptor, primary screen, HEK293 cells, Fluo-4 calcium flux. Mas-related G-protein coupled receptor member X1 (Homo sapiens), Q96LB2. Fluo-4 calcium fluorescence, agonist mode; hits give high values. B-score at 10 µM. 310,000 compounds, 0.44% hits. AID 588627, 2011;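 active means calcium response B-score plate-corrected fluorescence ratio at least 3 library SD, with starting fluorescence B-score inside 5 SD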
#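 Material: MrgX1-expressing HEK293 cells; input: 15,000 cells per well; doses: test compound given as first of three sequential additions; schedule: overnight plating before 1 h dye loading; technique: Fluo-4 NW calcium-flux fluorescence, kinetic read; evaluation: baseline-normalised fluorescence change ratio, B-scored; control set: plate-wise positive and negative controls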
# RGS4 block: RGS4 inhibitors, primary screen, cell-based, HEK293 M3R inducible RGS4, calcium flux; Regulator of G-protein signaling 4 (Homo sapiens), P49798; Fluo-4 calcium flux; hits give high values; triggered by carbachol at its EC20; B-score at 10 µM; 310,000 compounds, 0.45% hits;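 active means B-score, a plate-corrected calcium signal, over three deviations above library mean, with baseline fluorescence within five deviations of library mean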;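 further: RGS4 expression induced by doxycycline in cells with stable M3 receptor; B-score is computed from the integrated fluorescence ratio over baseline after carbachol; higher B-score means a larger calcium signal and so more RGS4 inhibition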
# Hits are given with their value; – = inactive; · = not tested or not shown. Sampled rows, rich in hits. Any-hit rate of the full collection: about 3.5%.
SMILES,MrgX1 allo act,RGS4 pot,MrgX1 antag,MrgX1 agonist,RGS4 block
CC(=O)Nc1sc(/C(C#N)=C/c2ccc(Cl)c(Cl)c2)nc1-c1ccc(C)cc1,·,-8.9,·,·,–
C[N+](C)(C)CCCNC(=O)c1ccc(/C=N/O)nc1,–,–,-5.11,–,–
O=C(c1cc(COc2ccc(F)cc2Cl)on1)N1CCC(c2ccncc2)CC1,–,–,–,–,–
Cc1ccc(-c2csc(NC(=O)/C=C/c3ccco3)c2C(=O)O)cc1,–,–,–,–,–
Cc1noc(NS(=O)(=O)c2ccc(NC(=O)c3nn(-c4ccc(F)cc4)ccc3=O)cc2)c1C,–,–,–,–,–
O=C1c2ccccc2C(=O)C2OC12 (stereo unspecified),–,–,–,43,22
CCOC(=O)c1c(/N=C/c2ccc(C)cc2O)sc2c1CCC2,–,–,–,–,–
Cc1c(NC(=S)N/N=C/c2ccc(Br)cc2)c(=O)n(-c2ccccc2)n1C,–,–,–,–,–
COc1ccc(OC)c(NC(=O)NCCCCc2ccccc2)c1,–,–,–,–,–
COC(=O)C1CCN(C(=O)COC(=O)CSc2ccc(C(N)=O)cc2[N+](=O)[O-])CC1,–,–,-6.4,–,–
CCOC(=O)C1CCN(S(=O)(=O)c2ccc3c(c2)CC(=O)N3C)CC1,–,–,–,39,–
CCN(CC)CCn1c(NS(=O)(=O)c2ccc(Cl)cc2)nc2ccccc21,–,–,–,–,–
C#CCOc1coc(COC(=O)c2ccccc2)cc1=O,–,–,–,–,–
Fc1cnc(N/N=C/c2ccc(-c3ccc(Br)cc3)o2)nc1N1CCOCC1,–,-7.8,–,–,–
O=C(NNC(=S)NC(=O)c1ccccc1[N+](=O)[O-])c1ccccc1,–,–,–,–,–
Cc1cccn2c(=O)c3cc(C(=O)NC4CCCC4)c(=N)n(CCc4ccccc4)c3nc12,–,-8.1,–,–,–
CCCCNC(=S)Nc1ccc([N+](=O)[O-])cc1,–,–,-5.6,–,–
COc1ccc(NC(=O)c2ccc(NC(=O)c3cccs3)cc2)cc1,–,–,–,–,–
COc1cc(/C=C2\SC(=S)N(Nc3ncc(C(F)(F)F)cc3Cl)C2=O)ccc1O,16.8,–,–,–,–
COc1ccc(C(=O)NNC(=S)NC(=O)c2ccc(Br)o2)cc1OC,–,–,–,52.7,–
Cc1ccc(C)c(NC(=S)NC(NC(=O)Cc2cccc3ccccc23)C(Cl)(Cl)Cl)c1 (stereo unspecified),–,–,-9.1,–,–
O=C(NNC(=S)NC(=O)c1cccc([N+](=O)[O-])c1)c1ccc(Br)cc1,–,-8.28,–,92.9,–
COc1ccc(/C=C/C(=O)NC(=S)NNC(=O)c2c(-c3ccccc3)noc2C)cc1,–,–,–,29,–
COc1ccccc1CNC(=O)CS(=O)(=O)c1ccc(C)cc1,–,–,–,–,–
CCOC(=O)CSc1nc(N)c(C#N)c(-c2ccc(OC)cc2)c1C#N,–,–,-5.8,–,–
SMILES,MrgX1 allo act,RGS4 pot,MrgX1 antag,MrgX1 agonist,RGS4 block
O=C(N1CCN(c2ccccn2)CC1)N1c2ccccc2Sc2ccccc21,–,-7.4,–,–,–
COc1ccc(C2(c3ccc(OC)cc3)NC(=O)N(CC(=O)Nc3ccc(C(=O)N(C)C)cc3)C2=O)cc1,–,–,-6.4,–,–
CCN1CCCC1CNC(=O)c1ccc(Sc2ccc(F)cc2)c([N+](=O)[O-])c1 (stereo unspecified),–,-9.9,–,–,–
COc1cc(-c2noc(C)c2-c2ccc3[nH]ccc3c2)cc(OC)c1OC,–,-7.2,–,–,–
CC(Sc1ccccc1)C(=O)NCC(c1ccco1)N1CCCCC1 (stereo unspecified),–,–,–,–,–
CCOC(=O)C1=C(COC(=O)/C=C/c2ccccc2Cl)NC(=O)NC1C (stereo unspecified),8.5,–,–,–,–
CNC(=S)N(Cc1ccc(Cl)cc1)Cc1cccs1,–,–,–,–,–
CCS(=O)(=O)C1=NSC2=NC(=O)/C(=C\c3ccc(OC(=O)c4ccco4)c(OC)c3)C(=N)N21,28,–,–,–,–
